# Compound activity from PubChem BioAssay.
# Rows were chosen to be rich in hits. Some 5.1% of all compounds tested hit in one or more screens of this group.
# Ecoli WT expand: blocks growth of wild type E. coli BW25113; OD600 absorbance; growth inhibition, % at 100 µM; hit rate 0.15% among 98,000;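 active means growth inhibition above about 50% at one test dose, limit read from the data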;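 further: growth measured after 20 h incubation at 37 °C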
# M1 agonist: M1 muscarinic receptor agonism; CHO-M1 cells, Fluo-4 calcium fluorescence, agonist mode; active compounds read high; B-score at 10 µM; hit rate 3% among 64,000; AID 626;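 active means fluorescence rise, raw or as B-score row- and column-corrected plate score, outside the 99.7% band of its plate's samples, either direction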
# BAP1 inh: human BAP1 deubiquitinase inhibition | recombinant BAP1, Ub-AMC hydrolysis fluorescence kinetic; active compounds read low | calls only at 20 µM | hit rate 0.48% among 72,000;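 active means activity remaining at or below 50% of control, provided the compound also passes the data quality filters; inactive means the rest, including low values that fail the filters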;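 further: 100% = DMSO wells rate and 0% = substrate alone blank rate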
# Target sequence (Q92560 whole entry, looked up): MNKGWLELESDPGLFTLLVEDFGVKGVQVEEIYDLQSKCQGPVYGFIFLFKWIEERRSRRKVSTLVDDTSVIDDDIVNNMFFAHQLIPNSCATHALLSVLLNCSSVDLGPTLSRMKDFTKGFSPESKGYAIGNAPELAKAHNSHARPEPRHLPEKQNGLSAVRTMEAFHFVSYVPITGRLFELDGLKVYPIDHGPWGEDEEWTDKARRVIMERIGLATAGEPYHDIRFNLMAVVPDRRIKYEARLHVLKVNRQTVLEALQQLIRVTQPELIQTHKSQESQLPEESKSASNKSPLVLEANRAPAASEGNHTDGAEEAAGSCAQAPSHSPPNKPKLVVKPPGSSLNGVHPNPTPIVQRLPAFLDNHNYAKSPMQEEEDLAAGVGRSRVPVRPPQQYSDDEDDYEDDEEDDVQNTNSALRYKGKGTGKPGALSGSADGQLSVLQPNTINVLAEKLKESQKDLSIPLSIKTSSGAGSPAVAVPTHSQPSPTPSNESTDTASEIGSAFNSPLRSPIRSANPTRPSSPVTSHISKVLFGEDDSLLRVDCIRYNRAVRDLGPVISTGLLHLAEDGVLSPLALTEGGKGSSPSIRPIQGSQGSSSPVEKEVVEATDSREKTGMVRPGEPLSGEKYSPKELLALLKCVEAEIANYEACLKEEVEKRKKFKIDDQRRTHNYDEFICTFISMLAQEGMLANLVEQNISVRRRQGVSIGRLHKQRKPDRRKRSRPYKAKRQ
# Hsp90 inh: displaces geldanamycin probe from tumor Hsp90; inhibition, % at 30 µM; NCI-N417 lysate Hsp90, Cy3B-geldanamycin FP displacement; hit rate 0.35% among 64,000; P07900;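 active means inhibition above 50%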;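 further: 0% = tracer plus lysate wells and 100% = tracer alone without lysate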
# Ecoli tolC: growth inhibitors of E. coli BW25113 tolC mutant; OD615; growth inhibition, % at 10 µM (by protocol); hit rate 2.2% among 65,000; AID 573;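 active means growth inhibition at or above a cutoff equal to the mean over every tested compound plus 3 SD, cut at about 60% in these data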;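 further: growth measured after 20 h incubation at 37 °C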
#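 Material: E. coli BW25113 ΔtolC::kan, tolC deletion mutant strain. Measure: percent growth inhibition. Schedule: 37 °C, 20 h exposure. Doses: single-point testing at 10 µM. Signal: A615 absorbance measurement. Buffer or medium: kanamycin-containing LB broth (50 µg/mL).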
# M1 antag: blocks the rat M1 muscarinic receptor response to acetylcholine. B-score at 10 µM. P08482. CHO-M1 cells, Fluo-4 calcium, ACh EC80 antagonist mode; active compounds read low. hit rate 3.4% among 64,000. AID 628;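 active means calcium fluorescence response, raw or row-and-column corrected B-score, differing from the plate sample mean either way at a set confidence level, mostly lower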
# M1 agonist conf: confirmation of rat M1 muscarinic receptor agonists; shares compounds with M1 agonist; CHO-M1 cells, Fluo-4 calcium fluorescence, agonist mode; actives lie on both sides; fluorescence change (max-min) at 10 µM; hit rate 19% among 1,700;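 active means fluorescence change differs from the solvent-only DMSO control mean at a set confidence level in both duplicate runs; inconclusive means differs from solvent-only control mean in just one of two runs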;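 further: an EC20 dose of acetylcholine follows compound addition during the same imaging run; raw fluorescence intensity difference in instrument units with no normalization to controls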
# M4 agonist ctr: rat M4 muscarinic agonism, M1 counter-screen; shares compounds with M1 agonist; CHO M4/Gqi5 cells, Fluo-4 calcium fluorescence, agonist mode; actives lie on both sides; fluorescence change (max-min) at 10 µM; hit rate 9% among 1,700; AID 1741;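 active means fluorescence change differing from the plate's solvent-only control wells at 99.7% confidence in both duplicates, whether higher or lower; inconclusive means differs from solvent controls in only one of two duplicates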
# * = called active by the depositor; i = inactive; ? = inconclusive; · = no result given.
SMILES,Ecoli WT expand,M1 agonist,BAP1 inh,Hsp90 inh,Ecoli tolC,M1 antag,M1 agonist conf,M4 agonist ctr
CCOC(=O)c1c(NC(=O)C23CC4CC(CC(C4)C2)C3)sc2c1CCC(C)C2 (stereo not given),·,·,i,·,·,·,·,·
CCC(c1nnnn1Cc1ccco1)N(Cc1cc2cc(C)cc(C)c2[nH]c1=O)CC1CCCO1 (stereo not given),-6,-0.56,i,-6,3,0.13,·,·
COc1ccc(Oc2coc3cc(OCc4ccc(Cl)cc4)ccc3c2=O)cc1,·,·,i,·,·,·,·,·
Cc1ccccc1NC(=O)c1ccc(C)c(S(=O)(=O)Nc2ccc(C(=O)O)cc2)c1,·,·,i,·,·,·,·,·
CCOc1ncccc1C(=O)Nc1cccc(C(=O)Nc2cccc(S(=O)(=O)CCO)c2)c1,-2,10*,i,-4,4,-0.58,-13,-20
NC(C(=O)O)C(O)c1cccc([N+](=O)[O-])c1 (stereo not given),·,·,i,·,·,·,·,·
Nc1cccc2c1C(=O)N(C(=O)c1ccc(S(=O)(=O)N3CCCCCC3)cc1)C2=O,11,7.5*,i,-5,-10,-0.035,23,-23
COc1ccc(-c2cc(=O)oc3c(C)c(O)c(CN(C)C)cc23)cc1,4,6.4*,i,-2,10,-0.021,-0.86,-3.3
COCC(=O)NC(c1ccccc1)c1ccccc1,1,13*,i,-5,11,-0.34,-11,-37
CC1=C(C(=O)OCCc2ccccc2)C(c2ccc([N+](=O)[O-])cc2)CC(=O)N1 (stereo not given),·,·,i,·,·,·,·,·
CCCCN1CCc2c([nH]c3ccc(C)cc23)C1=O,-3,3.5*,i,-6,1,-0.076,-12,?
CCc1ccc(C(=O)CSC2=C(C#N)C(c3ccco3)C(C(C)=O)=C(C)N2)cc1 (stereo not given),-8,0.2,i,-6,35,-0.33,·,·
Cc1onc(-c2ccccc2Cl)c1C(=O)Nc1cccc(-c2nc3ncccn3c2C)c1,-19,3.3*,i,-4,8,-2.3*,?,-61
O=C1CC(c2ccncc2)c2cc3c(cc2N1)OCO3 (stereo not given),-1,2.4*,i,-6,0,0.073,-8.1,?
O=C(Nc1ccccc1I)c1cccc(C(=O)Nc2ccccc2I)c1,·,·,i,·,·,·,·,·
CC1=C(C#N)C(=O)OC(C)(C)C1,0,15*,i,12,11,-1.2,39,33
O=C1NC(c2ccc(O)cc2O)Nc2sc3c(c21)CCCC3 (stereo not given),·,·,i,·,·,·,·,·
CCN(CC)S(=O)(=O)c1ccc(C(=O)NC2C3CC4CC(C3)CC2C4)cc1 (stereo not given),·,·,i,·,·,·,·,·
Cc1cc(C)n(-c2ncnc3sc(C)c(C)c23)n1,-1,5*,i,-2,6,1.8,-13,-41
COc1ccc(C2CC(C(F)(F)F)n3nc(C(=O)Nc4ccc5c(c4)OCO5)cc3N2)cc1 (stereo not given),-4,-0.031,i,-4,21,0.24,·,·
C=CCn1c(=O)/c(=C/c2ccc(O)cc2)s/c1=C(/C#N)c1nnc2n1CCCCC2,-8,43*,i,-2,12,-0.69,90*,?
Cc1ccc(C)c(S(=O)(=O)C(C#N)c2nc3ccccc3nc2N2CCCC2)c1 (stereo not given),-6,-1,i,8,36,-0.21,·,·
Cn1c(=O)oc2cc(S(=O)(=O)N3CCCc4ccccc43)ccc21,2,-0.25,i,0,-2,-1.2,·,·
CCN(CC)CCOC(=O)C1(c2ccccc2)CCCC1,4,·,·,·,·,·,·,·
CCCCCCOC(=O)C(C#N)c1nc2ccccc2nc1N1CCCCC1 (stereo not given),-29,9.9*,i,-6,1,-2.2,?,77
SMILES,Ecoli WT expand,M1 agonist,BAP1 inh,Hsp90 inh,Ecoli tolC,M1 antag,M1 agonist conf,M4 agonist ctr
CSc1cccc(NS(=O)(=O)c2cccs2)c1,13,2.8*,i,-3,21,0.95,-28*,-57
CCC1Oc2ccc(C)cc2N(CC(=O)N2CCN(c3ccc(F)cc3)CC2)C1=O (stereo not given),-6,2.3*,i,-4,6,0.57,-11,?
C=CCn1c(NCCc2ccccc2)nc2c1c(=O)n(C)c(=O)n2C,4,6.5*,i,1,-6,-0.93,25,-29
CCOc1ccccc1NC(=O)c1cccc(NC(=O)c2ccco2)c1,-4,5.6*,i,-4,26,-0.68,13,-24
CCc1nn(C(C)C(=O)NCCN2CCN(c3cccc(C)c3C)CC2)c(=O)c2cc3occc3n12 (stereo not given),5,3.8*,i,-4,11,0.03,?,-75
O=C(COC(=O)c1ccc([N+](=O)[O-])cc1Cl)c1ccc(Br)cc1,·,·,i,·,·,·,·,·
CC(=O)NCc1nc2ccccc2n1Cc1ccccc1C,-2,-0.25,i,1,-1,0.82,·,·
COc1ccccc1N1CCN(CCCNC(=O)Nc2ccccc2C)CC1,6,-0.91,i,-6,-16,0.11,·,·
CCOC(=O)C1CCCN(C(=O)CN2C(=O)C(CC)Oc3ccc(C)cc32)C1 (stereo not given),-1,-0.49,i,2,-2,0.28,·,·
Cc1ccc(C)n1-n1cnc2sc3c(c2c1=O)CCCCC3,2,·,·,·,·,·,·,·
COc1cccc(C(=O)OCn2nnc3ccccc3c2=O)c1,2,2.2*,i,-2,6,-0.13,-25,-21
O=C(Nc1cccc(-c2cnc3ccccc3n2)c1)c1ccco1,1,4.3*,i,-12,39,-0.44,?,-44
CCOC(=O)N1CCC(NCCNC(=O)c2ccccc2Cl)CC1,-1,25*,i,14,-13,-9.1*,267*,?
CCOC(=O)c1c(NC(=O)CSc2nnc(-c3ccccc3C)n2C)sc(C(C)=O)c1C,-11,2.4*,i,-8,10,-5.2*,-9.6,?
Clc1ccc(-c2nnc3n2CCCCC3)cc1,-1,·,·,·,·,·,·,·
O=C(NCCN1CCN(c2ccccc2F)CC1)c1cccn2c(=O)c3ccccc3nc12,0,6.7*,i,-2,13,-1.2,29,12
COC(=O)c1ccc(OCC2c3cc(OC)c(OC)cc3CCN2C(=O)C2CC2)cc1 (stereo not given),-1,8.7*,i,0,26,-0.099,-32*,-47
CCOC(=O)c1cc2c(=O)n3cccc(C)c3nc2n(CCCOC)c1=NC(=O)c1cccnc1,-2,2.4*,·,·,10,-1.3,-23,-27
COCCCNC(=O)Nc1ccc(Br)cc1Cl,5,1.4,i,1,-6,0.68,·,·
